Among the data in ChEMBL document CHEMBL2406967, “Contribution of Cage-Shaped Structure of Physalins to Their Mode of Action in Inhibition of NF-κB Activation” (ACS Med Chem Lett, 2013) are IC50, inhibition and Ratio IC50 values, retold here.

Activity calls are given as the source filed them. The calls are words filed in the database; no cut-off is given here. Where only a bound is given, the exact number is not on record here.

Assay [1] can be described thus: Inhibition of TNFalpha-induced NF-kappaB activation (unknown origin) expressed in human HeLa cells pretreated 30 mins before TNFalpha addition after 7 hrs by luciferase reporter gene assay. In kind it is cell-based. In a few lines: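 HeLa cells stably transfected with an NF-κB reporter construct, stimulated with TNF-α; IC50 values are means of three independent experiments, with standard deviation.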

Assay [2] deals with T1, NF-kappa-B inhibitor alpha (Homo sapiens) (UniProt P25963).
T1 sequence (whole entry): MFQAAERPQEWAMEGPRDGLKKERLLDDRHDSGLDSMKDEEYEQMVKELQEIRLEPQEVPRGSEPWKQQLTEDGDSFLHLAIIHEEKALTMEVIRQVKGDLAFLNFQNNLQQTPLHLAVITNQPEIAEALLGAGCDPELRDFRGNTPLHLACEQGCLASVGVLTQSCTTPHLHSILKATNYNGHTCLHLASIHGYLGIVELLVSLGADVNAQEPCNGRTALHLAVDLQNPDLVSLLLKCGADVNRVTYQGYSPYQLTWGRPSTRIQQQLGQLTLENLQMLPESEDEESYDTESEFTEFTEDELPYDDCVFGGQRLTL
Kind of assay: Inhibition of TNFalpha-induced IkappaBalpha (unknown origin) degradation expressed in human HeLa cells at 50 uM pretreated […] before TNFalpha addition […] by ELISA. It is filed as cell-based. For orientation: In an ELISA, binding on a coated surface is turned into a signal by an enzyme label.

Assay [3] concerns HeLa. Kind of assay: Inhibition of NF-kappaB (unknown origin) expressed in human HeLa cells assessed as inhibition of TNFalpha-induced DNA binding of p50 pretreated 30 mins before TNFalpha addition measured after 30 mins by EMSA. Background: Mobility shift assays separate free from complexed probe on a gel.
Assay [4] relates to HeLa. As to the kind of experiment: Inhibition of NF-kappaB (unknown origin) expressed in human HeLa cells assessed as inhibition of TNFalpha-induced DNA binding of RelA pretreated 30 mins before TNFalpha addition measured after 30 mins by EMSA.
For assay [5], the system named is HeLa. As to the kind of experiment: Inhibition of NF-kappaB (unknown origin) expressed in human HeLa cells assessed as inhibition of TNFalpha-induced RelA nuclear translocation at 100 uM […] by Western blot analysis. It is filed as cell-based. The method in brief: (§1)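 HeLa cells pretreated 30 min with a range of compound concentrations or DMSO, then stimulated with TNF-α (50 ng/mL) for 15 min. Cytoplasmic and nuclear fractions were immunoblotted for RelA and p50. Tubulin marked the cytoplasmic fraction and PARP the nuclear fraction.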

Assay [6] relates to HeLa. Kind of assay: Inhibition of NF-kappaB (unknown origin) expressed in human HeLa cells assessed as inhibition of TNFalpha-induced p50 nuclear translocation at 100 uM […] by Western blot analysis. In kind it is cell-based. The method in brief:
as §1
In general terms: Immunoblotting shows a protein as a band on a membrane.

Assay [7] deals with HeLa. Kind of assay: Ratio of IC50 for TNFalpha-induced NF-kappaB (unknown origin) activation expressed in human HeLa cells to IC50 for TNFalpha-induced IkappaBalpha (unknown origin) phosphorylation expressed in human HeLa cells. In kind it is cell-based.
Assay [8] deals with HeLa. Kind of assay: Inhibition of NF-kappaB (unknown origin) expressed in human HeLa cells assessed as inhibition of TNFalpha-induced RelA nuclear translocation pretreated 30 mins before TNFalpha addition measured after 15 mins by Western blot analysis.
In assay [9] the test system is HeLa. As to the kind of experiment: Inhibition of NF-kappaB (unknown origin) expressed in human HeLa cells assessed as inhibition of TNFalpha-induced p50 nuclear translocation pretreated 30 mins before TNFalpha addition measured after 15 mins by Western blot analysis.

Turning to `C[C@@]12C[C@H]3OC(=O)[C@]1(O)CO[C@]14O[C@@]5([C@H]2C1=O)[C@@]3(C)OC(=O)[C@@]5(O)CC[C@H]1[C@H]4C[C@@H]2O[C@@]23CC=CC(=O)[C@]13C` [25-HYDROXY PHYSALIN J], the IC50 in [1] is > 50 µM.

On to `C=C1C(=O)O[C@@H]2C[C@@]1(C)[C@@H]1C(=O)[C@@H](O)O[C@@]13[C@H](OCc1ccccc1)C(=O)O[C@@]23C`, for which, in assay [1], the IC50 is 85.8 µM.

As for `C[C@@]12C[C@H]3OC(=O)[C@@H]1CO[C@@]14O[C@]5(C2C1=O)[C@@](O)(CC[C@H]1[C@H]4C[C@@H]2O[C@@]24CC=CC(=O)[C@]14C)C(=O)O[C@@]35C` [PHYSALIN J], the IC50 in assay [1] was found to be 36.2 µM.

Consider `C[C@]12C(=O)C=CCC1=C[C@@H](O)[C@@H]1[C@@H]2CC[C@@]2(O)C(=O)O[C@@]3(C)[C@H]4C[C@]5(C)[C@@H](CO[C@@]16O[C@]23[C@H]5C6=O)C(=O)O4`, for which, in assay [1], the IC50 was 11.4 µM. In assay [2], the inhibition is -3.8%.

Consider `C[C@@H]1C(=O)O[C@@H]2C[C@@]1(C)[C@@H]1C(=O)[C@]3(O)O[C@]14[C@@]2(C)OC(=O)[C@@]4(O)CC[C@H]1[C@H]3[C@H](O)C=C2CC=CC(=O)[C@@]21C` [PHYSALIN O], for which the IC50 in [1] was > 50 µM.

Consider `CC1=C(C)C(=O)O[C@@H]([C@](C)(O)[C@]2(O)CC[C@@]3(O)[C@@H]4CC=C5CC=CC(=O)[C@]5(C)[C@H]4CC[C@]23C)C1` [WITHANOLIDE F], for which the IC50 in assay [1] was determined as 2 µM. For the same compound, the inhibition result in the assay on HeLa [3] and in the assay on HeLa [4] was “Dose-dependent effect” in each case. For the same compound, the inhibition entry in the assay with HeLa [5] and in the assay on HeLa [6] was “Active” throughout.

`C[C@H]1C(=O)OC[C@H]1C[C@@H](O)[C@](C)(O)[C@]1(O)CC[C@@]2(O)[C@@H]3CC=C4CC=CC(=O)[C@]4(C)[C@H]3CC[C@]12C`: the IC50 in [1] stood at 33.2 µM.

Take `C[C@@]12C[C@H]3OC(=O)[C@@H]1CO[C@]14O[C@]5([C@H]2C1=O)[C@@](O)(CC[C@H]1[C@H]4C[C@H]2O[C@]24CC=CC(=O)[C@]14C)C(=O)O[C@@]35C` [PHYSALIN F]: the IC50 in assay [1] worked out at 2.53 µM. In the assay with HeLa [7], the Ratio IC50 turned out to be 10. For the same compound, in assay [2], the inhibition stood at 45.2%.

Turning to `C[C@]12C(=O)C=CCC1=CC[C@@H]1[C@@H]2CC[C@]2(O)C(=O)O[C@@]3(C)[C@H]4C[C@@](C)([C@@H]5C(=O)[C@]1(O)O[C@@]532)[C@](C)(O)C(=O)O4`, the half-inhibitory concentration (IC50) in [1] was > 50 µM.

Consider `C[C@@]12C[C@H]3OC(=O)[C@@H]1CO[C@@H]1O[C@@]4([C@H](OCc5ccccc5)C(=O)O[C@@]34C)[C@H]2C1=O`, for which, in assay [1], the IC50 was 43.6 µM.

`C[C@@]12C[C@H]3OC(=O)[C@@H]1CO[C@@H]1O[C@@]4([C@H](O)C(=O)O[C@@]34C)[C@H]2C1=O`: the IC50 in assay [1] was > 200 µM.

`C=C1C(=O)O[C@@H]2C[C@@]1(C)[C@@H]1C(=O)[C@]3(O)O[C@]14[C@@]2(C)OC(=O)[C@@]4(O)CC[C@H]1[C@H]3CC=C2CC=CC(=O)[C@@]21C`: the IC50 in assay [1] came out at 6.54 µM. The inhibition entry was “Dose-dependent effect” in the assay on HeLa [8], “Dose-dependent effect” in the assay on HeLa [9] and 0.8% in assay [2].

`C#C[C@]12O[C@H]3OC[C@H]4C(=O)O[C@H](C[C@@]4(C)[C@@H]1C3=O)[C@]2(C)O`: the IC50 in assay [1] was found to be 104 µM.

With `C=C1C(=O)O[C@@H]2C[C@@]1(C)[C@@H]1C(=O)[C@]3(O)O[C@]14[C@@]2(C)OC(=O)[C@@]4(O)CC[C@H]1[C@H]3[C@H](O)C=C2CC=CC(=O)[C@@]21C` [PHYSALIN A], the IC50 in [1] was 22.7 µM. Moreover, in [2], the inhibition was -3.4%.

For `C[C@H]1C(=O)OC[C@H]1C[C@@H](O)[C@](C)(O)[C@@]1(O)CC[C@@]2(O)[C@@H]3CC=C4CC=CC(=O)[C@]4(C)[C@H]3CC[C@]12C`, the IC50 in assay [1] came to 32.4 µM.

Consider `C[C@]12C(=O)C=CCC1=CC[C@@H]1[C@@H]2CC[C@]2(O)C(=O)O[C@@]3(C)[C@H]4C[C@]5(C)[C@@H](CO[C@@]16O[C@@]32[C@H]5C6=O)C(=O)O4` [PHYSALIN B], for which the IC50 in assay [1] was 6.07 µM. The inhibition result was “Dose-dependent effect” in the assay with HeLa [8]; “Dose-dependent effect” in the assay on HeLa [9]; “Dose-dependent effect” with HeLa [3]; “Dose-dependent effect” in the assay on HeLa [4]; 7% in assay [2].

As for `CC1=C(C)C(=O)O[C@@H]([C@](C)(O)[C@H]2CC[C@@]3(O)[C@@H]4CC=C5CC=CC(=O)[C@]5(C)[C@H]4CC[C@]23C)C1`, the IC50 in [1] came to 20.7 µM.

With `CC1=C(C)C(=O)O[C@@H]([C@](C)(O)C2=CC[C@@]3(O)[C@@H]4CC=C5CC=CC(=O)[C@]5(C)[C@H]4CC[C@]23C)C1`, in assay [1], the IC50 is 20.8 µM.

`C[C@@]12C[C@H]3OC(=O)[C@]1(O)CO[C@]14O[C@@]5([C@H]2C1=O)[C@@]3(C)OC(=O)[C@@]5(O)CC[C@H]1[C@H]4C[C@H]2O[C@]23CC=CC(=O)[C@]13C` [25-HYDROXY PHYSALIN F]: the IC50 in assay [1] stood at 4.38 µM. In addition, in the assay with HeLa [7], the Ratio IC50 worked out at 10. The inhibition in [2] was found to be 29%.

Regarding `CC(=O)O[C@@H]1C(=O)O[C@@]2(C)[C@H]3C[C@]4(C)[C@@H](CO[C@@H]5O[C@]12[C@H]4C5=O)C(=O)O3`, in assay [1], the IC50 was > 200 µM.

Take `CC1=C(C)C(=O)O[C@@H]([C@](C)(O)[C@]2(O)CC[C@@]3(O)[C@@H]4C[C@H]5O[C@]56CC=CC(=O)[C@]6(C)[C@H]4CC[C@]23C)C1` [WITHANOLIDE E]: the half-maximal inhibitory concentration (IC50) in [1] is 0.98 µM. The Ratio IC50 in the assay with HeLa [7] is 10. Besides, the inhibition in [2] was found to be 46.8%.

The IC50 is the midpoint of a concentration-inhibition curve. What is called inhibition is the change of the read-out against control, counted positive when it falls.
